Drawing on ChEMBL document CHEMBL4513216, “Probing the Open Global Health Chemical Diversity Library for Multistage-Active Starting Points for Next-Generation Antimalarials” (ACS Infect Dis, 2020), this text covers cytotoxicity for 98 compounds.

Each structure is given as a SMILES string.

The nature of this data set: Toxicity liver stage against HepG2, at 10uM. Particulars: human, HepG2-A16-CD81EGFP cells; read-out: INHIBITION
Type of data set: cell-based. Further details: test concentration 10 uM, cell line HepG2-A16-CD81EGFP. A digest of the protocol: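 Uninfected HepG2-A16-CD81EGFP cells, 3 × 10^3 per well, 1536-well, plated on prespotted compound at 10 μM final, parasite-free screening media added to match infected plates; puromycin 10 μM positive, DMSO 0.5% negative; run in parallel with 48 h PbLuc assay at 37 °C, 5% CO2; viability by CellTiter-Glo luminescence, normalized to controls.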
Turning to `CC(Cc1ccco1)NC(=O)Nc1ccc(S(C)(=O)=O)nc1` (stereo not drawn), the cytotoxicity at 10 µM was found to be 3.95%.

Consider `Cn1ccnc1CCNS(=O)(=O)c1cccnc1`, for which the cytotoxicity at 10 µM was 10.7%.

In the case of `Cc1ccc(S(=O)(=O)NC[C@H]2OC[C@@H](NCc3ccccn3)[C@@H]2O)cc1`, the cytotoxicity at 10 µM was -52.5%.

As for `Nc1ncncc1-c1noc([C@@H]2CCCN2CCCc2ccccc2)n1`, the cytotoxicity at 10 µM is 1.58%.

In the case of `COc1c[nH]c(C(=O)N2CCN(c3cccc(Cl)c3)CC2)cc1=O`, the cytotoxicity at 10 µM is -1%.

As to `O=c1cc2c(nn1CN1CCN(c3ccccc3)CC1)CCCC2`, the cytotoxicity at 10 µM was -9.58%.

As to `CCN1CCCC1CNC(=O)Cc1c(C)n[nH]c1-c1ccc(F)cc1` (stereo not drawn), the cytotoxicity at 10 µM was -3.02%.

Regarding `CC1CCN(C(=O)CSc2nc3c(cnn3CCO)c(=O)[nH]2)CC1`, the cytotoxicity at 10 µM was determined as 7.98%.

On to `Cc1ccnc(OCC(=O)N2CCCC2)n1`, for which the cytotoxicity at 10 µM was -10.2%.

For `COCc1cncc2c1CCN(C(=O)c1ccsc1)C2`, the cytotoxicity at 10 µM is 2.43%.

For the compound `Cc1nocc1C(=O)N1CCCC2(CCN(c3cnn(C)c3)C2=O)C1` (stereo not drawn), the cytotoxicity at 10 µM was determined as 2.43%.

Take `O=C(NC1CCCC1)N1CCCCC1c1nc(C2CC2)no1` (stereo not drawn): the cytotoxicity at 10 µM was -9.52%.

Regarding `CCn1ccc(NC(=O)CCc2c(C)noc2C)n1`, the cytotoxicity at 10 µM was determined as 7.16%.

Regarding `Cc1nc(NCCc2ccccc2)cc(C(=O)N2CCOCC2)n1`, the cytotoxicity at 10 µM was -3.01%.

Regarding `CCn1ccc(C(=O)NCCCN2CCOCC2)n1`, the cytotoxicity at 10 µM was -7.9%.

Take `O=S(=O)(c1cn[nH]c1)N1CCC(O)(CN2CCOCC2)C1` (stereo not drawn): the cytotoxicity at 10 µM is 2.5%.

As for `CN(C)Cc1cnc(C2CN(C(=O)c3ccccc3Cl)CCO2)[nH]1` (stereo not drawn), the cytotoxicity at 10 µM came to 1.07%.

For `Cc1cc(O)cc(C2CCCN2C(=O)c2ccncc2)n1` (stereo not drawn), the cytotoxicity at 10 µM was determined as 8.16%.

`Fc1ccc(Oc2nccnc2C2CCN(C3CCOCC3)CC2)cc1`: the cytotoxicity at 10 µM is -2.5%.

Regarding `COc1cc(C2Nc3cc(Cl)ccc3C3=NCCN32)cc(OC)c1OC` (stereo not drawn), the cytotoxicity at 10 µM was -24.8%.

`CCC(=O)N1CCC(c2nc(O)c3c(n2)CN(C2CCCCC2)CC3)C1` (stereo not drawn): the cytotoxicity at 10 µM was -15.7%.

Consider `CCn1cc(CN2CCC(O)(Cn3ccc4ncccc43)CC2)cn1`, for which the cytotoxicity at 10 µM is -16.3%.

Turning to `O=C(c1cc(Cl)c[nH]1)N(CCCO)Cc1cccnc1`, the cytotoxicity at 10 µM worked out at 7.48%.

For the compound `O=C(c1ccc(-c2cccs2)cc1F)N1CCN(CCO)CC1`, the cytotoxicity at 10 µM was -47.3%.

As to `CC(=O)Nc1nc(COc2nc(C)no2)cs1`, the cytotoxicity at 10 µM was -16.6%.

`CCOCCC(=O)NCCNc1nccc(C(F)(F)F)n1`: the cytotoxicity at 10 µM stood at 2.88%.

As for `CCCn1ccnc1SCC(=O)NC(Cc1ccccc1)C(C)=O` (stereo not drawn), the cytotoxicity at 10 µM is -9.58%.

Regarding `N#CC1(NC(=O)COC(=O)Cc2cc(Cl)c3c(c2)OCCO3)CCCC1`, the cytotoxicity at 10 µM stood at 0.935%.

For `c1csc(N2CCN(c3ncnc4sccc34)CC2)n1`, the cytotoxicity at 10 µM is 34.6%.

Regarding `C[S+]([O-])c1ccc(CNc2ccc(F)cc2OC(F)F)cc1` (stereo not drawn), the cytotoxicity at 10 µM was 0.752%.

As for `CC(C)CN(C(=O)Nc1cccc(C(=O)N(C)C)c1)C1CC1`, the cytotoxicity at 10 µM was -15.2%.

`O=C(NCCNS(=O)(=O)c1cccc(Cl)c1)C1CCCO1` (stereo not drawn): the cytotoxicity at 10 µM amounted to 11.5%.

Turning to `Cc1cc(C(=O)NCC2(N(C)C)CCCC2)c(C)n1-c1cccnc1`, the cytotoxicity at 10 µM is -8.41%.

On to `Cc1ncsc1C(=O)NC1CCN(c2ncccc2C#N)CC1`, for which the cytotoxicity at 10 µM was determined as 2.68%.

With `CCc1ccc(C(C)NC(=O)CCc2nc(-c3nnc[nH]3)no2)cc1` (stereo not drawn), the cytotoxicity at 10 µM is -1.98%.

Turning to `NS(=O)(=O)N1CCc2ccc(NC(=O)CCc3ccncc3)cc21`, the cytotoxicity at 10 µM came to 2.68%.

As for `CC(NC(=O)Cn1ccnc1)c1ccc(OCC2CC2)c(F)c1` (stereo not drawn), the cytotoxicity at 10 µM was 0.99%.

For the compound `FC(F)(F)Sc1ccc(NCc2nnc(C3CC3)o2)cc1`, the cytotoxicity at 10 µM worked out at 5.69%.

In the case of `COCCCn1ccc(NCc2cnc(C(C)(C)C)s2)n1`, the cytotoxicity at 10 µM was determined as 5.91%.

In the case of `Cc1c(C(=O)N(C)CC(C)O)sc2nc(C(F)(F)F)ccc12` (stereo not drawn), the cytotoxicity at 10 µM was -0.943%.

For the compound `O=C(CCS(=O)(=O)C1CCCC1)NCCc1cccnc1`, the cytotoxicity at 10 µM was 6.86%.

As for `CN(CCN1CCOCC1)S(=O)(=O)CC1CCCC1`, the cytotoxicity at 10 µM is 10.2%.

With `CC(C)c1noc(CN(C)C(c2ccc(F)cc2)c2cccnc2)n1` (stereo not drawn), the cytotoxicity at 10 µM was 5.66%.

On to `CC1COCCN1Cc1noc(C(C)(C)C)n1` (stereo not drawn), for which the cytotoxicity at 10 µM came out at 5.67%.

Consider `CO[C@H]1CN(C(=O)OC(C)(C)C)CC1NCc1cc[nH]c1` (stereo partly drawn), for which the cytotoxicity at 10 µM is -46.6%.

On to `CN(C)S(=O)(=O)c1ccc(CN2CCC(c3ccccc3)C2)o1` (stereo not drawn), for which the cytotoxicity at 10 µM is 17.5%.

Turning to `CC(C)CC(c1nc(-c2cnn(C)c2)no1)N1CCCCC1=O` (stereo not drawn), the cytotoxicity at 10 µM was -42%.

As for `CC(c1ccccc1F)N1CCN(C(=O)Cc2ccncc2)CC1` (stereo not drawn), the cytotoxicity at 10 µM is -2.94%.

On to `Cc1ccc(CNCCOc2ccc(S(C)(=O)=O)cc2)cc1`, for which the cytotoxicity at 10 µM was -9.12%.

`c1ccc(OC[C@H]2CCC[C@]23CN(Cc2nccs2)CCO3)nc1`: the cytotoxicity at 10 µM was determined as 3.34%.

`CN1CCN(CC2CC2)C(=O)c2cnc(N3CC[C@@H](O)C3)nc21`: the cytotoxicity at 10 µM stood at 2.19%.

For `CC(C)CN(Cc1ccccn1)Cc1ccccc1C(=O)O`, the cytotoxicity at 10 µM worked out at 2.51%.

As for `C1CCC(c2nc3c(c(N4CCN5CCCC5C4)n2)CCNCC3)C1` (stereo not drawn), the cytotoxicity at 10 µM was -1.1%.

On to `CCS(=O)(=O)c1ncc(CN2CCN(C)CC2)n1CCc1ccccc1`, for which the cytotoxicity at 10 µM was determined as 2.44%.

For `CCC1CN(C(=O)c2cc(C(C)=O)c(C)[nH]c2=O)CCN1C(C)C` (stereo not drawn), the cytotoxicity at 10 µM was determined as 6.03%.

`COc1ccccc1OC1CN(c2ccncc2)C1`: the cytotoxicity at 10 µM is -2.76%.

With `O=C(Cc1ccc2c(c1)OCO2)N1CCN(c2ccccc2Cl)C(=O)C1`, the cytotoxicity at 10 µM is -0.874%.

Consider `Cc1nc2c(c(N3CCC(CN4CCCC4=O)CC3)n1)CCNCC2`, for which the cytotoxicity at 10 µM was 8.64%.

Take `COCc1ncc(CN2CCN(C)C(=O)C2C)cn1` (stereo not drawn): the cytotoxicity at 10 µM amounted to 1.31%.

`O=C(c1cccnc1)C1CCCN(c2nnc(C3CC3)o2)C1` (stereo not drawn): the cytotoxicity at 10 µM was determined as 6.59%.

`CC(Nc1ncnc2sccc12)c1cnn(C)c1` (stereo not drawn): the cytotoxicity at 10 µM is -2.63%.

As to `Cc1nsc(NC(=O)NC2(CN3CCOCC3)CCCC2)n1`, the cytotoxicity at 10 µM amounted to 3.89%.

`O=C1NCC(CN2CCc3onc(-c4ccc(C(F)(F)F)cc4)c3C2)O1` (stereo not drawn): the cytotoxicity at 10 µM came to 2.02%.

For the compound `CCN1CCN(C(=O)CCC2CCN(C(C)CCC(=O)OC)CC2)CC1` (stereo not drawn), the cytotoxicity at 10 µM came out at 0.9%.

In the case of `COCc1nnc(C(=O)N2CCC(N3CCCCC3)CC2)o1`, the cytotoxicity at 10 µM turned out to be 10.2%.

Consider `CC(=O)N[C@@H]1CN(Cc2nc3ccccc3[nH]2)C[C@H]1c1ccc(C)o1`, for which the cytotoxicity at 10 µM stood at 2.75%.

With `COCCNC(=O)c1cnc(C)nc1C`, the cytotoxicity at 10 µM was found to be 24.5%.

With `CN(C)CC1(O)CCN(C(=O)Cc2ccc(Cl)c(Cl)c2)C1` (stereo not drawn), the cytotoxicity at 10 µM was -4%.

For `Cc1cc(C(F)(F)F)nc(CNC(=O)CCC2CCCCN2C)n1` (stereo not drawn), the cytotoxicity at 10 µM is -59%.

With `COCc1ncc(CN(CCN(C)C)Cc2ccc(C)s2)cn1`, the cytotoxicity at 10 µM is -57.1%.

On to `COC(=O)c1cccc(S(=O)(=O)NC(=O)COC2CCCCC2)c1`, for which the cytotoxicity at 10 µM is -10.1%.

Regarding `Cc1nc(C)n(CC2CCCN(Cc3cccc4c3OCCO4)C2)n1` (stereo not drawn), the cytotoxicity at 10 µM is -5.23%.

For `Cc1ccc(C)c(NS(=O)(=O)c2cc3c(c(C(=O)O)c2)OCCO3)c1`, the cytotoxicity at 10 µM was -0.882%.

As for `N#Cc1cccc(NC(=O)CCn2nc(-c3cccs3)oc2=O)c1`, the cytotoxicity at 10 µM is -2%.

Consider `CN(C)c1cc(C(=O)N2CCCN(c3cccnn3)CC2)ccn1`, for which the cytotoxicity at 10 µM is -8.19%.

Consider `Cc1ccc(-c2noc(CN3CCc4cncnc4C3)n2)cc1`, for which the cytotoxicity at 10 µM was found to be 1.04%.

As for `Cc1cnn(CC2CCCCN2C(=O)c2ccccc2-n2cccn2)c1` (stereo not drawn), the cytotoxicity at 10 µM was -8.4%.

Take `CC(NC(=O)CNCCn1cccn1)c1ccc2c(c1)CCCC2` (stereo not drawn): the cytotoxicity at 10 µM was -11.4%.

Take `FC(F)(F)COCCN1CCN(c2ccc3nncn3n2)CC1`: the cytotoxicity at 10 µM is -7.77%.

In the case of `CC(C)c1nccn1C1CCCN(C(=O)c2cnc[nH]2)C1` (stereo not drawn), the cytotoxicity at 10 µM was -0.808%.

As to `Nc1nc(CN2CCOC(Cn3cncn3)C2)nc2ccccc12` (stereo not drawn), the cytotoxicity at 10 µM is -0.734%.

Consider `c1cnnc(N2CCCC2CNCc2ccsc2)c1` (stereo not drawn), for which the cytotoxicity at 10 µM was -8.9%.

Consider `Cc1ccc(C)c(OC2CCN(C(=O)c3ccc(C)[nH]c3=O)CC2)c1`, for which the cytotoxicity at 10 µM turned out to be 2.87%.

For `Cc1cccc(-c2noc(CN3CCCC(Cn4cncn4)C3)n2)c1` (stereo not drawn), the cytotoxicity at 10 µM is -3.51%.

For `COc1ccc(C(=O)N2CCCCC2Cn2cccn2)c(F)c1` (stereo not drawn), the cytotoxicity at 10 µM was -5.38%.

Turning to `c1ccc(OCCCNCCn2cccn2)cc1`, the cytotoxicity at 10 µM is -5.46%.

For `O=C(NCCNc1cnccn1)C1CCN(C(=O)N2CCCC2)CC1`, the cytotoxicity at 10 µM is -0.577%.

On to `CC(C(=O)N1CCN(c2cnccn2)CC1)n1cncn1` (stereo not drawn), for which the cytotoxicity at 10 µM worked out at 8.37%.

For the compound `CC(NC(=O)CN(C)S(C)(=O)=O)c1nnc2n1CCCCC2` (stereo not drawn), the cytotoxicity at 10 µM was -10.2%.

Consider `CCc1nc(C2CCCN(C(=O)c3ccc4c(c3)nnn4C)C2)no1` (stereo not drawn), for which the cytotoxicity at 10 µM was -3.3%.

As for `COCCc1noc(CNCC2CCCN2c2cccnn2)n1` (stereo not drawn), the cytotoxicity at 10 µM was 4.33%.

Turning to `Cn1cnnc1C1CCCN(C(=O)NCCOc2ccccc2)C1` (stereo not drawn), the cytotoxicity at 10 µM was determined as 7.48%.

Regarding `Cc1ccc(OCCCSC2=NCCN2)cc1`, the cytotoxicity at 10 µM was -9.66%.

On to `CN(C)C[C@H]1OC[C@@H]2CCN(S(=O)(=O)c3cccs3)C[C@@H]21`, for which the cytotoxicity at 10 µM came out at 3.04%.

Regarding `Cn1cc(CN2CCC3(CC2)CCN(C(=O)c2cscn2)C3)cn1`, the cytotoxicity at 10 µM is -2.45%.

Regarding `CCN1CC2(CC1=O)CN(Cc1ccncc1)CCN(C(=O)C(C)C)C2` (stereo not drawn), the cytotoxicity at 10 µM is -0.182%.

Take `O=S(=O)(c1cccnc1)N1C[C@H]2CCC[C@@]2(COc2ccccn2)C1`: the cytotoxicity at 10 µM turned out to be 7.05%.

For the compound `Cc1ccc(CN2CC[C@H]3C[C@H](C(=O)N4CCCO4)O[C@@H]3C2)o1`, the cytotoxicity at 10 µM came to 7.11%.
